{
  "source": "paper PMC6977399",
  "about": "(Clinical Pharmacology and Therapeutics, 2019)",
  "key": {"Bruton's tyrosine kinase": {"system": "Bruton's tyrosine kinase", "settings": "phase I studies; cited from earlier work"}, "CYP2B6": {"target": "T1, CYP2B6 (Homo sapiens, UniProt P20813)", "T1 sequence (P20813 1-491)": "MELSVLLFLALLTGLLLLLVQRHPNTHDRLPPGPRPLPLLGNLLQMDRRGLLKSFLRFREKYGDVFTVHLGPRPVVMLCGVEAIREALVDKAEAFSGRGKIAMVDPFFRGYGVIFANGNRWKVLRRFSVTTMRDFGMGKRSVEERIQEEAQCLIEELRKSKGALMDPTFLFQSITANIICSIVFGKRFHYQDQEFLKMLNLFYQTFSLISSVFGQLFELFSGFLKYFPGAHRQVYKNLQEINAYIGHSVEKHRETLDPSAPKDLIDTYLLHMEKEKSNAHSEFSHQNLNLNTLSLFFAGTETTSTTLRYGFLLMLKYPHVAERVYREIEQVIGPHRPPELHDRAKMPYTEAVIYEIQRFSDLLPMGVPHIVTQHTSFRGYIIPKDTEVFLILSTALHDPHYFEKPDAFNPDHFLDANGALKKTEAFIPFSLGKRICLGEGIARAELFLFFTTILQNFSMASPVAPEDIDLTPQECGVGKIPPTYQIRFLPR", "test": "CYP inhibition in human liver microsomes", "format": "in vitro ADME", "settings": "up to 50 μM", "method_in_brief": "(§1)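 Reversible inhibition: test compound pre-incubated 10 min at 37°C with pooled human liver microsomes plus an isoform-selective probe substrate. Reaction started with NADPH (1.3 mM), then quenched with 3% formic acid in acetonitrile containing internal standard. CYP-specific metabolite formation measured by LC-MS/MS. Activity expressed as % control = (peak area ratio with compound / without compound) × 100.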"}, "[1]": {"settings": "phase I single-ascending and multiple-ascending dose studies; cited from earlier work"}, "OATP1B3": {"target": "T2, OATP1B3 (Homo sapiens, UniProt Q9NPD5)", "T2 sequence (Q9NPD5 1-702)": "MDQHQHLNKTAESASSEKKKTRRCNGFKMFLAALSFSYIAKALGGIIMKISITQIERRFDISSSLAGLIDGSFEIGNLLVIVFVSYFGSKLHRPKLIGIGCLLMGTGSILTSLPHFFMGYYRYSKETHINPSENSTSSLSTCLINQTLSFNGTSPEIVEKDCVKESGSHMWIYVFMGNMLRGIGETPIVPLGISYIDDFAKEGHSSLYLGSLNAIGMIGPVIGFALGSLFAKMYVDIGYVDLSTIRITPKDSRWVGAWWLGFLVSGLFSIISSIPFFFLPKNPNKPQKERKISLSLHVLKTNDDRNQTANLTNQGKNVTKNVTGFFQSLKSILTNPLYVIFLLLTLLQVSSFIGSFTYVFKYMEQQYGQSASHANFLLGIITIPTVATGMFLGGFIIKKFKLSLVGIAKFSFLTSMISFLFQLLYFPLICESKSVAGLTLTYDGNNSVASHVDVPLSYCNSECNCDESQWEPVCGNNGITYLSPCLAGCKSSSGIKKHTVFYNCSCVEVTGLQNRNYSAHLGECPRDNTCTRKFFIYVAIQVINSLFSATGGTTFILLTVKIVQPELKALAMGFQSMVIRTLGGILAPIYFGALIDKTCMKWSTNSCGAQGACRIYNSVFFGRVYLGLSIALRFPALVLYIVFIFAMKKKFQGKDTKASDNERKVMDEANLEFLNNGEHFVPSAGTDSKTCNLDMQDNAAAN", "test": "Inhibition of OATP1B3-mediated CCK-8 uptake in HEK293 cells", "format": "in vitro ADME"}, "CYP2C8": {"target": "T3, CYP2C8 (Homo sapiens, UniProt P10632)", "T3 sequence (P10632 1-490)": "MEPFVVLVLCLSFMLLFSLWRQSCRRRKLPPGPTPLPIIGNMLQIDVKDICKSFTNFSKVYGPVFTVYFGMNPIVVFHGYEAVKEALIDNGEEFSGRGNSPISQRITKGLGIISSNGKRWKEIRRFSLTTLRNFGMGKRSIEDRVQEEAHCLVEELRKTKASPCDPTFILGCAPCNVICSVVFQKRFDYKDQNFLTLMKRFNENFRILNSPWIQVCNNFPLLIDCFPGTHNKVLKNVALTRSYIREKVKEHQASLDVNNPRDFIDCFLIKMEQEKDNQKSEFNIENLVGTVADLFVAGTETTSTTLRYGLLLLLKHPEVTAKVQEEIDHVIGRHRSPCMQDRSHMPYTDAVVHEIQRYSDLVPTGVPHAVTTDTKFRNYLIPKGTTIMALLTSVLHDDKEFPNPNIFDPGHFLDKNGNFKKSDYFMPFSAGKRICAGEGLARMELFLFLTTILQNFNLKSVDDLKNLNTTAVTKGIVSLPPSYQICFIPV", "test": "CYP inhibition in human liver microsomes", "format": "in vitro ADME", "settings": "up to 50 μM", "method_in_brief": "as §1"}, "CYP2C19": {"target": "CYP2C19 (Homo sapiens, UniProt P33261)", "sequence (P33261 whole entry)": "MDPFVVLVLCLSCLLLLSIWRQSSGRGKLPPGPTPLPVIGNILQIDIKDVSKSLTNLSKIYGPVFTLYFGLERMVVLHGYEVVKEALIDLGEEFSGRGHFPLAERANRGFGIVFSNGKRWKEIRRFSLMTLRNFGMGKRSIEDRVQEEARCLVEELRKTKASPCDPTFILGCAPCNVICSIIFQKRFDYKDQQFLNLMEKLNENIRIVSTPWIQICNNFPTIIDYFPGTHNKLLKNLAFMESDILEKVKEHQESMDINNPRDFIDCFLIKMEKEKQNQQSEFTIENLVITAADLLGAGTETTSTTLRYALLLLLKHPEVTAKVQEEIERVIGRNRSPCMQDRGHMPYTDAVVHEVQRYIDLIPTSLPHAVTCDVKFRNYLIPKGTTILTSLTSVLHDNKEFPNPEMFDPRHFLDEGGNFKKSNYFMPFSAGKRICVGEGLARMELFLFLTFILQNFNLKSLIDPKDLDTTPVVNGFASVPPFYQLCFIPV", "test": "CYP inhibition in human liver microsomes", "format": "in vitro ADME", "settings": "up to 15 μM", "method_in_brief": "as §1"}, "CYP2C9": {"target": "CYP2C9 (Homo sapiens, UniProt P11712)", "sequence (P11712 whole entry)": "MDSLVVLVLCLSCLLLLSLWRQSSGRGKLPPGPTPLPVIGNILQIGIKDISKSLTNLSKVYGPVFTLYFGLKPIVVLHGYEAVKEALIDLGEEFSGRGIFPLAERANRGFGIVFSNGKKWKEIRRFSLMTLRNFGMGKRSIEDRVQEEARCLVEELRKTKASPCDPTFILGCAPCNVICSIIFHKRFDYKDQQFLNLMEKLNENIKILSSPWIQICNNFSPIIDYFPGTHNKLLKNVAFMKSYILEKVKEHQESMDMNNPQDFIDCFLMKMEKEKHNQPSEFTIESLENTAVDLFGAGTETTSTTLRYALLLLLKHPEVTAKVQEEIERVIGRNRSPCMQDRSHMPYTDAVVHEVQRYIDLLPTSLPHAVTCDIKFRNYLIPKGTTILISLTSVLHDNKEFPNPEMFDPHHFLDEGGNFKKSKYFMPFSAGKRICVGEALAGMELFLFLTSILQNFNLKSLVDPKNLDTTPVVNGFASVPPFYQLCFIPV", "test": "CYP inhibition in human liver microsomes", "format": "in vitro ADME", "settings": "up to 50 μM", "method_in_brief": "as §1"}, "CYP3A": {"system": "CYP3A", "settings": "200 mg b.i.d.; based on MDZ AUC increase, weak > 1.25 to < 2-fold"}, "OATP1B1": {"target": "T4, OATP1B1 (Homo sapiens, UniProt Q9Y6L6)", "T4 sequence (Q9Y6L6 1-691)": "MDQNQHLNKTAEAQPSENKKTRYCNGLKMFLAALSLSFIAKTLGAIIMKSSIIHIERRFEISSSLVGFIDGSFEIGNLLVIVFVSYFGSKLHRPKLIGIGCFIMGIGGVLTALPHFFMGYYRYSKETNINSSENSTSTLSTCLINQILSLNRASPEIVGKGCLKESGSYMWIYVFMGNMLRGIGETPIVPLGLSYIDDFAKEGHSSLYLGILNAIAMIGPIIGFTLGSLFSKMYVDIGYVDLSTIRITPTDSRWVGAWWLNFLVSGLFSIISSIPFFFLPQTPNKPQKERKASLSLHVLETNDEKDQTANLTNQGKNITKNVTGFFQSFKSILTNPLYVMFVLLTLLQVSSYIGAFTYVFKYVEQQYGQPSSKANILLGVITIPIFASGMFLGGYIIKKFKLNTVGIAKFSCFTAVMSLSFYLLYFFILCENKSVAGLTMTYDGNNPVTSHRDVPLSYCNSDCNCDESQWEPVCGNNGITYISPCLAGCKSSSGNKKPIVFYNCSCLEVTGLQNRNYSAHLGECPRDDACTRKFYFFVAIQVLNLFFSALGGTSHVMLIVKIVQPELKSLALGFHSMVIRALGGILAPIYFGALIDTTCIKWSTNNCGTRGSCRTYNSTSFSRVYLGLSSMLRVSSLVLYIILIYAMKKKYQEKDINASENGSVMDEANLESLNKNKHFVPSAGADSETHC", "test": "Inhibition of OATP1B1-mediated E217ßG uptake in HEK293 cells", "format": "in vitro ADME"}},
  "data": [
    {"smiles": "C[C@H]1CN(C2COC2)CCN1c1ccc(Nc2cc(-c3ccnc(N4CCn5c(cc6c5CC(C)(C)C6)C4=O)c3CO)cn(C)c2=O)nc1", "note": "[fenebrutinib]", "values": [
      {"measurement": "plasma concentration showing target engagement", "setting": "Bruton's tyrosine kinase", "result": 100, "unit": "nM"},
      {"measurement": "reversible or time-dependent inhibition of CYP2B6", "setting": "CYP2B6", "result": "No reversible or time‐dependent inhibition"},
      {"measurement": "terminal half-life (t1/2)", "setting": "[1]", "result": "4−10 hours"},
      {"measurement": "IC50", "setting": "OATP1B3", "result": 7.15, "unit": "µM"},
      {"measurement": "inhibition at 30 μM", "setting": "OATP1B3; human, HEK293 cells stably expressing human OATP1B3, pH 7.4, probe CCK-8 (0.1 μM)", "result": 86.7, "unit": "%"},
      {"measurement": "reversible or time-dependent inhibition of CYP2C8", "setting": "CYP2C8", "result": "No reversible or time‐dependent inhibition"},
      {"measurement": "reversible or time-dependent inhibition of CYP2C19", "setting": "CYP2C19", "result": "No reversible or time‐dependent inhibition"},
      {"measurement": "reversible or time-dependent inhibition of CYP2C9", "setting": "CYP2C9", "result": "No reversible or time‐dependent inhibition"},
      {"measurement": "clinical classification as CYP3A inhibitor", "setting": "CYP3A", "result": "weak inhibitor"},
      {"measurement": "IC50", "setting": "OATP1B1", "result": 19.7, "unit": "µM"},
      {"measurement": "inhibition at 30 μM", "setting": "OATP1B1; human, HEK293 cells stably expressing human OATP1B1, pH 7.4, probe E217ßG (1 μM)", "result": 62.8, "unit": "%"}
    ]}
  ]
}
